According to PMC5538437 (Genes & Development, 2017):

B1: GYF2 NC*: GYF2 L62D, F67D, I70D; non-canonical mutant (protein, UniProt Q6Y7W6 2-1299, looked up, variant L62D F67D I70D)
GRB10-interacting GYF protein …: AAETQTLNFGPEWLRALSSGGSITSPPLSPALPKYKLADYRYGREEMLALFLKDNKIPSDDLDKEDLPDLQEEPLPPLALVPFTEEEQRNFSMSVNSAAVLRLTGRGGGGTVVGAPRGRSSSRGRGRGRGECGFYQRSFDEVEGVFGRGGGREMHRSQSWEERGDRRFEKPGRKDVGRPNFEEGGPTSVGRKHEFIRSESENWRIFREEQNGEDEDGGWRLAGSRRDGERWRPHSPDGPRSAGWREHMERRRRFEFDFRDRDDERGYRRVRSGSGSIDDDRDSLPEWCLEDAEEEMGTFDSSGAFLSLKKVQKEPIPEEQEMDFRPVDEGEECSDSEGSHNEEAKEPDKTNKKEGEKTDRVGVEASEETPQTSSSSARPGTPSDHQSQEASQFERKDEPKTEQTEKAEEETRMENSLPAKVPSRGDEMVADVQQPLSQIPSDTASPLLILPPPVPNPSPTLRPVETPVVGAPGMGSVSTEPDDEEGLKHLEQQAEKMVAYLQDSALDDERLASKLQEHRAKGVSIPLMHEAMQKWYYKDPQGEIQGPFNNQEMAEWFQAGYFTMSLLVKRACDESFQPLGDIMKMWGRVPFSPGPAPPPHMGELDQERLTRQQELTALYQMQHLQYQQFLIQQQYAQVLAQQQKAALSSQQQQQLALLLQQFQTLKMRISDQNIIPSVTRSVSVPDTGSIWELQPTASQPTVWEGGSVWDLPLDTTTPGPALEQLQQLEKAKAAKLEQERREAEMRAKREEEERKRQEELRRQQEEILRRQQEEERKRREEEELARRKQEEALRRQREQEIALRRQREEEERQQQEEALRRLEERRREEEERRKQEELLRKQEEEAAKWAREEEEAQRRLEENRLRMEEEAARLRHEEEERKRKELEVQRQKELMRQRQQQQEALRRLQQQQQQQQLAQMKLPSSSTWGQQSNTTACQSQATLSLAEIQKLEEERERQLREEQRRQQRELMKALQQQQQQQQQKLSGWGNVSKPSGTTKSLLEIQQEEARQMQKQQQQQQQHQQPNRARNNTHSNLHTSIGNSVWGSINTGPPNQWASDLVSSIWSNADTKNSNMGFWDDAVKEVGPRNSTNKNKNNASLSKSVGVSNRQNKKVEEEEKLLKLFQGVNKAQDGFTQWCEQMLHALNTANNLDVPTFVSFLKEVESPYEVHDYIRAYLGDTSEAKEFAKQFLERRAKQKANQQRQQQQLPQQQQQQPPQQPPQQPQQQDSVWGMNHSTLHSVFQTNQSNNQQSNFEAVQSGKKKKKQKMVRADPSLLGFSVNASSERLNMGEIETLDDY
B2: GYF1 A1*: GYF1 P76D, L77A; auxiliary site 1 mutant (protein, UniProt O75420 1-1035, looked up, variant P76D L77A)
GRB10-interacting GYF protein …: MAAETLNFGPEWLRALSGGGSVASPPPSPAMPKYKLADYRYGREEMLALYVKENKVPEELQDKEFAAVLQDEPLQDAALEPLTEEEQRNFSLSVNSVAVLRLMGKGAGPPLAGTSRGRGSTRSRGRGRGDSCFYQRSIEEGDGAFGRSPREIQRSQSWDDRGERRFEKSARRDGARCGFEEGGAGPRKEHARSDSENWRSLREEQEEEEEGSWRLGAGPRRDGDRWRSASPDGGPRSAGWREHGERRRKFEFDLRGDRGGCGEEEGRGGGGSSHLRRCRAPEGFEEDKDGLPEWCLDDEDEEMGTFDASGAFLPLKKGPKEPIPEEQELDFQGLEEEEEPSEGLEEEGPEAGGKELTPLPPQEEKSSSPSPLPTLGPLWGTNGDGDETAEKEPPAAEDDIRGIQLSPGVGSSAGPPGDLEDDEGLKHLQQEAEKLVASLQDSSLEEEQFTAAMQTQGLRHSAAATALPLSHGAARKWFYKDPQGEIQGPFTTQEMAEWFQAGYFSMSLLVKRGCDEGFQPLGEVIKMWGRVPFAPGPSPPPLLGNMDQERLKKQQELAAAALYQQLQHQQFLQLVSSRQLPQCALREKAALGDLTPPPPPPPQQQQQQLTAFLQQLQALKPPRGGDQNLLPTMSRSLSVPDSGRLWDVHTSASSQSGGEASLWDIPINSSTQGPILEQLQLQHKFQERREVELRAKREEEERKRREEKRRQQQQEEQKRRQEEEELFRRKHVRQQELLLKLLQQQQAVPVPPAPSSPPPLWAGLAKQGLSMKTLLELQLEGERQLHKQPPPREPARAQAPNHRVQLGGLGTAPLNQWVSEAGPLWGGPDKSGGGSSGLGLWEDTPKSGGSLVRGLGLKNSRSSPSLSDSYSHLSGRPIRKKTEEEEKLLKLLQGIPRPQDGFTQWCEQMLHTLSATGSLDVPMAVAILKEVESPYDVHDYIRSCLGDTLEAKEFAKQFLERRAKQKASQQRQQQQEAWLSSASLQTAFQANHSTKLGPGEGSKAKRRALMLHSDPSILGYSLHGSSGEIESVDDY

Tested on: 4EHP
Assay: Pull-down / coimmunoprecipitation with 4EHP in HEK293T cell lysates
Type: binding, human
Conditions: HEK293T cells, GFP-tagged protein and V5-SBP-4EHP, Western blot
Method in brief: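 Streptavidin-bead pull-down from RNase A-treated HEK293T lysates of cells expressing V5-SBP-tagged 4EHP or eIF4E (wild type or mutants). Co-bound endogenous GYF2, 4E-T and 4E-BP1 were probed; for 4EHP, co-expressed GFP-4E-BP1 was also probed, with V5-SBP-MBP as negative control. Inputs and bound fractions were analysed by Western blot with anti-V5, anti-GFP, anti-GYF2 and other antibodies, using ECL detection.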

Row | Molecule | interaction with 4EHP in cells, overexpressed binding partner
1 | B1 | did not affect binding to overexpressed 4EHP in human cells
2 | B2 | did not affect binding to overexpressed 4EHP in human cells
